Experimental data pooled from the literature.
Compare with care: the assays were run in different laboratories.

With `O=c1c2ccccc2nc(/C=C/c2ccc(C(F)(F)F)cc2)n1-c1cccc(O)c1` the MIC was 32 µg/mL (Enterococcus faecium; microbial growth, broth dilution; NCTC7171).
The IC50 of `O=C(NOC[C@H](O)CO)c1ccc(F)c(F)c1Nc1ccc(I)cc1F` is reported as greater than 10 µM (MB002; cell growth or viability; 7 days).
`CC[C@H](C)[C@@H]([C@@H](CC(=O)N1CCC[C@H]1[C@H](OC)[C@@H](C)C(=O)N[C@@H](Cc1ccccc1)C(=O)O)OC)N(C)C(=O)[C@@H](NC(=O)[C@H](C(C)C)N(C)C(=O)CCc1cn(CCOCCOCCOCCOCC(=O)NCc2ccc(CN3C(=O)[C@H]4CC(=O)N[C@H](C(=O)O)CC(=O)NCC(=O)N[C@@H](CCCNC(=N)N)C(=O)NC[C@H]3C(=O)N4)cc2)nn1)C(C)C` gave an IC50 of greater than 1 µM (M21; cell growth or viability, MTT; 72 h).
`COC(=O)c1cc(-c2cccc(NC(=S)NC3CCCCC3)c2)on1` gave an MIC of greater than 64 µg/mL (Mycobacteroides chelonae; microbial growth, broth dilution; ATCC35752; 48 h).
The IC50 of `N.N.[Cl][Pt][Cl]` is reported as 84.4 µM (CCD 19Lu; cell growth or viability; 48 h).
The EC50 of `O=C(O)c1cc(Cl)ccc1-c1ccc(Cl)cc1C(=O)Nc1ccc2c(c1)Cc1ccccc1-2` is reported as 28.5 µM (Trypanosoma brucei; parasite growth, resazurin; 72 h).
With `O=c1c2ccccc2nc(/C=C/c2ccc([N+](=O)[O-])cc2)n1-c1ccccc1O` the MIC was greater than 128 µg/mL (Enterococcus faecium; microbial growth, broth dilution; NCTC7171).
For `CO[C@H]1/C=C/O[C@@]2(C)Oc3c(C)c(O)c4c(O)c(c(/C=N/N5CCN(C)CC5)c(O)c4c3C2=O)NC(=O)/C(C)=C\C=C\[C@H](C)[C@H](O)[C@@H](C)[C@@H](O)[C@@H](C)[C@H](OC(C)=O)[C@@H]1C`, the MIC was less than 0.78 µM (Mycobacteroides chelonae; microbial growth; 72 h).
The MIC of `O=C(Nc1cccc(-c2cc(C(=O)O)no2)c1)Nc1ccc(Cl)c(Cl)c1` is reported as greater than 64 µg/mL (Mycobacteroides chelonae; microbial growth, broth dilution; ATCC35752; 48 h).
`O=C(O)c1ccc(/C=C/c2nc3ccccc3c(=O)n2-c2cccc(O)c2)cc1` gave an MIC of 64 µg/mL (Enterococcus faecium; microbial growth, broth dilution; NCTC7171).
The MIC of `CCCCCCNC(=S)Nc1cccc(-c2cc(C(=O)OC)no2)c1` is reported as greater than 64 µg/mL (Mycobacteroides chelonae; microbial growth, broth dilution; ATCC35752; 48 h).
`O=C1[O][Pt]2([NH][C@@H]3CCCC[C@H]3[NH]2)[O]C1=O` has an IC50 of 2.33 µM (HD-MB03; cell growth or viability; 7 days).
